{"data": "Measured values pooled from the literature", "note": "Compare with care: the assays were run in different laboratories."}
{"SMILES": "Cc1ncc(C)n2nc(/C=C/c3nc(N4CCCC4)cc(N4CCOCC4)n3)nc12", "system": "male beagle dog, plasma", "setting": "oral, 0.3 mg/kg", "endpoint": "Cmax", "result": "78 nM"}
{"SMILES": "CCN(CC)CCCC[C@H](NC(=O)[C@H](CC(C)C)NC(=O)[C@H](C)NC(=O)[C@H](Cc1ccccc1)NC(=O)c1ccc(C(C)(C)C)cc1)C(=O)N[C@@H](CO)C(=O)OC", "system": "male Swiss mouse, blood", "setting": "intravenous, 3 mg/kg", "endpoint": "clearance", "result": "26.5 mL/min/kg"}
{"SMILES": "Cl.Cl.O=C(CCN1CCCCC1)c1ccc(-c2ccc(C(=O)CCN3CCCCC3)cc2)cc1", "system": "Sprague-Dawley rat, plasma", "setting": "oral, 25 mg/kg", "endpoint": "Tmax", "result": "37.8 min"}
{"SMILES": "CNC(=O)[C@@H](NC(=O)c1cc(OCC2(C)COC2)c(C2CC2)cn1)C(C)(C)C", "system": "C57BL/6 mouse, plasma", "setting": "intravenous", "endpoint": "clearance", "result": "73.8 mL/min/kg"}
{"SMILES": "N=c1c2c(-c3ccccc3)c(-c3ccccc3)n(Cc3ccccc3)c2ncn1[C@H]1CC[C@H](O)CC1", "assay": "metabolic stability", "system": "beagle dog, hepatocytes", "setting": "1 µM, 4 h", "endpoint": "compound remaining", "result": "118%"}
{"SMILES": "O=C(Nc1cccnn1)N1CCN([C@@H]2CCOc3cc(C(F)(F)F)ccc32)CC1", "system": "male Sprague-Dawley rat, plasma", "setting": "oral, 3 mg/kg", "endpoint": "Tmax", "result": "40.2 min"}
{"SMILES": "CCC[C@@](N)(CO)CCc1ccc(OCCCCCC(C)C)cc1", "system": "dog, plasma", "setting": "oral, 20 mg/kg, fed", "endpoint": "Cmax", "result": "995 nM"}
{"SMILES": "Cc1cc(C)nc(Nc2ncc(C(=O)NCCc3c(C)[nH]c4ccccc34)cn2)c1", "system": "beagle dog, plasma", "setting": "intravenous, 3 mg/kg", "endpoint": "clearance", "result": "10 mL/min/kg"}
{"SMILES": "C[C@]12CC[C@H](n3ccnc3)CC1=CC[C@@H]1[C@@H]2CC[C@]2(C)C(n3cnc4ccccc43)=CC[C@@H]12.Cl.Cl", "system": "male CD-1 mouse, plasma", "setting": "intravenous, 1 mg/kg", "endpoint": "C0", "result": "603 ng/mL"}
{"SMILES": "Cc1nc([C@@](C)(CC2CC2)NC(=O)c2cc(OCC(F)(F)F)c(C3CC3)cn2)no1", "system": "C57BL/6 mouse, plasma", "setting": "intravenous", "endpoint": "clearance", "result": "11.8 mL/min/kg"}
{"SMILES": "CN[C@H](CC(C)C)C(=O)N[C@H]1C(=O)N[C@@H](CC(N)=O)C(=O)N[C@H]2C(=O)NC3C(=O)N[C@H](C(=O)N[C@H](C(=O)NCCC[N+](C)(C)C)c4cc(O)cc(O)c4-c4cc3ccc4O)[C@H](O)c3ccc(c(Cl)c3)Oc3cc2cc(c3OC2OC(CO)C(O)[C@H](O)[C@@H]2O[C@H]2CC(C)(NCc3ccc(-c4ccc(Cl)cc4)cc3)[C@H](O)[C@H](C)O2)Oc2ccc(cc2Cl)[C@H]1O (some centres unmarked)", "system": "mouse, plasma", "setting": "intravenous, 10 mg/kg", "endpoint": "clearance", "result": "2 mL/min/kg"}
